From ChEMBL document CHEMBL4251647, “Synthesis, anticancer activity and mechanism of action of new thiazole derivatives” (Eur J Med Chem, 2018)

What was measured:
K562 [1] = experiment: Cell cycle arrest in human K562 cells assessed as accumulation at G2/M-phase at 34 uM after 48 hrs by flow cytometry (reference value: 35.97 +/- 1.94%); type: functional
Summary of the method: (§1)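 K562 cells seeded at 3 x 10^5 cells/mL in RPMI-1640 and exposed 48 h at 37 °C, 5% CO2. Cells were stained with propidium iodide (Guava cell cycle kit) and 5,000 events acquired by flow cytometry. Vehicle control was 0.1% DMSO. Two independent experiments, each in triplicate.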

NCI-H292 [2] = experiment: Cytotoxicity against human NCI-H292 cells assessed as inhibition of cell viability at 25 ug/ml after 72 hrs by MTT assay relative to control; type: functional; details: NCI-H292, 72 h
Summary of the method: (§2)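 Single-concentration MTT screen at 25 µg/mL for 72 h. Seeding was 3 x 10^5 cells/mL (HL-60, K562) or 1 x 10^5 cells/mL (adherent), with 24 h preincubation. MTT was added for the final 3 h, formazan dissolved in DMSO and absorbance read at 560 nm. Results are given as percent inhibition ± SD.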

Erythrocyte = experiment: Hemolytic activity in human erythrocytes after 1 hr by spectrophotometric method; type: ADME, cell-based
Summary of the method: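 Human erythrocytes as a 2% suspension in 0.85% NaCl with 10 mM CaCl2 were exposed to 0.78–250 µg/mL for 1 h at room temperature. After centrifugation, released haemoglobin in the supernatant was read at 540 nm. Triton X-100 (1%) served as positive control; EC50 is the concentration giving 50% haemolysis.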

K562 [3] = experiment: Cell cycle arrest in human K562 cells assessed as accumulation at S-phase at 34 uM after 48 hrs by flow cytometry (reference value: 17.39 +/- 0.84%); type: functional; summary of the method: as §1
PBMC = experiment: Cytotoxicity against human PBMC cells assessed as inhibition of cell viability after 72 hrs by alamar blue assay; type: cell-based
Summary of the method: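 PBMC from healthy donors were grown in RPMI-1640 with 20% FBS and 2% phytohaemagglutinin, then plated at 10^6 cells/mL. After 24 h, compounds (0.048–25 µg/mL, in DMSO) were added for 72 h. Resazurin was added for the final 24 h and absorbance read at 570 and 595 nm as percent of control.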

K562 [4] = experiment: Induction of DNA damage in human K562 cells at 34 uM after 48 hrs by propidium iodide staining based flow cytometry (reference value: 3.62 +/- 0.37%); type: functional
[5] = Selectivity index, ratio of IC50 for human PBMC to IC50 for human K562 cells; type: toxicity; details: human PBMC and human K562 cells, read-out: Ratio IC50
Summary of the method: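 Ratio of IC50 in PBMC (Alamar blue, 72 h) to IC50 in K562 cells (MTT, 72 h), calculated as SI = IC50(PBMC)/IC50(K562).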

K562 [6] = experiment: Cytotoxicity against human K562 cells assessed as inhibition of cell viability after 48 hrs by MTT assay; type: functional, cell-based; details: K562, 48 h
Summary of the method: (§3)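 K562 cells (3 x 10^5 cells/mL, RPMI-1640 with 10% FBS) were treated with serial dilutions for 24 or 48 h. Viability was read by MTT (absorbance at 560 nm after DMSO solubilisation), and IC50 was obtained by regression.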

K562 [7] = experiment: Induction of mitochondrial membrane potential depolarization in human K562 cells at 34 uM after 48 hrs by Rho-123 staining based flow cytometry (reference value: 12.24 +/- 0.61%); type: functional
K562 [8] = experiment: Cytotoxicity against human K562 cells assessed as inhibition of cell viability at 25 ug/ml after 72 hrs by MTT assay relative to control; type: functional; details: K562, 72 h; summary of the method: as §2
K562 [9] = experiment: Induction of DNA damage in human K562 cells at 17 uM after 48 hrs by propidium iodide staining based flow cytometry (reference value: 3.62 +/- 0.37%); type: functional
HT-29 [10] = experiment: Cytotoxicity against human HT-29 cells assessed as inhibition of cell viability after 72 hrs by MTT assay; type: functional, cell-based; details: HT-29, 72 h
Summary of the method: (§4)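 MTT assay. Leukaemic lines were seeded at 3 x 10^5 cells/mL and adherent lines at 1 x 10^5 cells/mL, then preincubated 24 h. Compounds were added at 0.098–25.0 µg/mL for 72 h, with MTT for the last 3 h. Formazan was dissolved in DMSO and read at 560 nm. IC50 came from regression; triplicate, two independent experiments.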

K562 [11] = experiment: Cell cycle arrest in human K562 cells assessed as accumulation at S-phase at 17 uM after 48 hrs by flow cytometry (reference value: 17.39 +/- 0.84%); type: functional; summary of the method: as §1
HEp-2 [12] = experiment: Cytotoxicity against human Hep2 cells assessed as inhibition of cell viability after 72 hrs by MTT assay; type: functional, cell-based; details: HEp-2, 72 h; summary of the method: as §4
K562 [13] = experiment: Cytotoxicity against human K562 cells assessed as inhibition of cell viability by MTT assay; type: functional, cell-based; details: TDE = time-dependent effect
K562 [14] = experiment: Cytotoxicity against human K562 cells assessed as inhibition of cell viability after 72 hrs by MTT assay; type: functional, cell-based; details: K562, 72 h; summary of the method: as §4
K562 [15] = experiment: Cytotoxicity against human K562 cells assessed as inhibition of cell viability after 24 hrs by MTT assay; type: functional, cell-based; details: K562, 24 h; summary of the method: as §3
K562 [16] = experiment: Cell cycle arrest in human K562 cells assessed as accumulation at G1-phase at 17 uM after 48 hrs by flow cytometry (reference value: 45.54 +/- 1.34%); type: functional; summary of the method: as §1
K562 [17] = experiment: Cell cycle arrest in human K562 cells assessed as accumulation at G2/M-phase at 17 uM after 48 hrs by flow cytometry (reference value: 35.97 +/- 1.94%); type: functional; summary of the method: as §1
HL-60 [18] = experiment: Cytotoxicity against human HL60 cells assessed as inhibition of cell viability after 72 hrs by MTT assay; type: functional, cell-based; details: HL-60, 72 h; summary of the method: as §4
HT-29 [19] = experiment: Cytotoxicity against human HT-29 cells assessed as inhibition of cell viability at 25 ug/ml after 72 hrs by MTT assay relative to control; type: functional; details: HT-29, 72 h; summary of the method: as §2
NCI-H292 [20] = experiment: Cytotoxicity against human NCI-H292 cells assessed as inhibition of cell viability after 72 hrs by MTT assay; type: functional, cell-based; details: NCI-H292, 72 h; summary of the method: as §4
HEp-2 [21] = experiment: Cytotoxicity against human Hep2 cells assessed as inhibition of cell viability at 25 ug/ml after 72 hrs by MTT assay relative to control; type: functional; details: HEp-2, 72 h; summary of the method: as §2
K562 [22] = experiment: Induction of mitochondrial membrane potential depolarization in human K562 cells at 17 uM after 48 hrs by Rho-123 staining based flow cytometry (reference value: 12.24 +/- 0.61%); type: functional
HL-60 [23] = experiment: Cytotoxicity against human HL60 cells assessed as inhibition of cell viability at 25 ug/ml after 72 hrs by MTT assay relative to control; type: functional; details: HL-60, 72 h; summary of the method: as §2
K562 [24] = experiment: Cell cycle arrest in human K562 cells assessed as accumulation at G1-phase at 34 uM after 48 hrs by flow cytometry (reference value: 45.54 +/- 1.34%); type: functional; summary of the method: as §1

Question: With `FC(F)(F)c1ccc(/C=N/Nc2nc(-c3ccc(Cl)cc3Cl)cs2)cc1` as the compound, how does the Activity (K562 [1]) read?
Answer: 11.47%

Question: And the inhibition at 25 µg/mL (NCI-H292 [2])?
Answer: 96.5%

Question: What about the EC50 (Erythrocyte) of the same compound?
Answer: > 250 mg/L

Question: What about the Activity (K562 [3]) of the same compound?
Answer: 6.72%

Question: What about the IC50 (PBMC) of the same compound?
Answer: 43 µM

Question: What about the Activity (K562 [4]) of the same compound?
Answer: 22.43%

Question: What about the selectivity ratio [5] of the same compound?
Answer: 7.85

Question: What about the IC50 (K562 [6]) of the same compound?
Answer: 17.8 µM

Question: And the Activity (K562 [7])?
Answer: 37.12%

Question: And the inhibition at 25 µg/mL (K562 [8])?
Answer: 88.9%

Question: What about the Activity (K562 [9]) of the same compound?
Answer: 19.74%

Question: What about the IC50 (HT-29 [10]) of the same compound?
Answer: 11.2 µM

Question: And the Activity (K562 [11])?
Answer: 7.23%

Question: And the IC50 (HEp-2 [12])?
Answer: 7.65 µM

Question: And the Activity (K562 [13])?
Answer: Tde

Question: What about the IC50 (K562 [14]) of the same compound?
Answer: 5.48 µM

Question: What about the IC50 (K562 [15]) of the same compound?
Answer: > 60.1 µM

Question: What about the Activity (K562 [16]) of the same compound?
Answer: 85.25%

Question: What about the Activity (K562 [17]) of the same compound?
Answer: 7.51%

Question: And the IC50 (HL-60 [18])?
Answer: 17.8 µM

Question: What about the inhibition at 25 µg/mL (HT-29 [19]) of the same compound?
Answer: 79.5%

Question: What about the IC50 (NCI-H292 [20]) of the same compound?
Answer: 10.4 µM

Question: And the inhibition at 25 µg/mL (HEp-2 [21])?
Answer: 96.7%

Question: And the Activity (K562 [22])?
Answer: 25.05%

Question: And the inhibition at 25 µg/mL (HL-60 [23])?
Answer: 91.1%

Question: And the Activity (K562 [24])?
Answer: 82.74%
